Results on two compounds are retold here after ChEMBL document CHEMBL2203050, “Synthesis, evaluation and structure-activity relationships of triazine dimers as novel antiviral agents” (Bioorg Med Chem Lett, 2012).

Series [1] has as its system Human immunodeficiency virus 1. As to the kind of experiment: Antiviral activity against HIV1 infected in human TZM-b1 cells. It is filed as functional, organism-based. The note with it: Human immunodeficiency virus 1, TZM-b1.
Series [2] is described as follows: Cytotoxicity against human TZM-b1 cells. It is filed as cell-based.
Series [3] can be described thus: Selectivity index, ratio of CC50 for human TZM-b1 cells to EC50 for HIV1. The format is toxicity, cell-based. The note with it: read-out: Ratio CC50/EC50.
The subject of series [4] is Human immunodeficiency virus 1. As to the kind of experiment: Antiviral activity against HIV1 assessed as inhibition of viral p24 antigen production treated every 1 hr for 12 hrs by ELISA based time-of-drug addition assay. The format is functional, organism-based. The method, boiled down:
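TZM-bl cells (2 × 10⁴ per well) were infected with virus at 0.4 MOI, with or without compound, for 1 h. Unbound virus was washed off and fresh medium was added, with or without compound. Compound at 50–500 × EC₅₀ was then added each hour over 12 h. p24 was measured by in-house antigen-capture ELISA at 24 h, giving a single replication round. Cells plus medium and cells plus virus served as controls.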
(An ELISA detects its analyte on a solid surface through an enzyme-linked reagent.)

The subject of series [5] is Human immunodeficiency virus 1. In words: Antiviral activity against HIV1 harboring reverse transcriptase VI829 L100I, K103N mutant. The format is functional, organism-based.
For series [6], the system named is Human immunodeficiency virus 1. As to the kind of experiment: Ratio of EC50 for HIV1 harboring reverse transcriptase VI829 L100I, K103N mutant to EC50 for wild type HIV1 VI829.
For series [7], the system named is Human immunodeficiency virus 1. In words: Antiviral activity against HIV1 harboring reverse transcriptase VI829/Y181C mutant. It is filed as functional, organism-based.
In series [8] the test system is Human immunodeficiency virus 1. As to the kind of experiment: Antiviral activity against HIV1 Ba-L harboring reverse transcriptase V106A mutant. It is filed as functional, organism-based. The note with it: Human immunodeficiency virus 1, Ba-L.
For series [9], the system named is Human immunodeficiency virus 1. As to the kind of experiment: Ratio of EC50 for HIV1 Ba-L harboring reverse transcriptase V106A mutant to EC50 for wild type HIV1 Ba-L. The format is functional.
For series [10], the system named is Human immunodeficiency virus 1. As to the kind of experiment: Antiviral activity against wild type HIV1 Ba-L. It is filed as functional, organism-based. The note with it: Human immunodeficiency virus 1, Ba-L.
Series [11] deals with Human immunodeficiency virus 1. As to the kind of experiment: Antiviral activity against HIV1 harboring reverse transcriptase VI829 mutant. The format is functional, organism-based.
The test system of series [12] is Human immunodeficiency virus 1. As to the kind of experiment: Ratio of EC50 for HIV1 harboring reverse transcriptase VI829/Y181C mutant to EC50 for wild type HIV1 VI829.

Molecules are shown by their SMILES. Activity calls are given as the source filed them. The calls are words filed in the database; no cut-off is given here.

As to `Cc1cc(C)c(Nc2nc(Nc3ccc(C#N)cc3)nc(Nc3ccc(Nc4nc(Nc5ccc(C#N)cc5)nc(Nc5c(C)cc(C)cc5C)n4)cc3)n2)c(C)c1`, the EC50 in [1] came out at 170 nM. The compound also displayed a CC50 in series [2] above 100000 nM. Besides, the selectivity ratio in series [3] is above 588.

Turning to `Cc1cc(C)c(Nc2ccnc(Nc3ccc(C#N)cc3)n2)c(C)c1` [DAPIVIRINE], in [4], the inhibition entry is “Active”. For the same compound, the EC50 was above 1000 nM in series [5]; 10.8 nM in series [7]; 2.5 nM in series [8]; 2 nM in [10]; 2 nM in series [11]. In addition, the “Ratio EC50” value in [6] is listed as above 500; in [9] it was 1.3; in series [12] it was 5.4. In series [2], this compound came in with a CC50 of 2880 nM. The selectivity ratio in [3] was determined as 1440.

A word on the EC50: it is the concentration at which the effect is half-maximal. Broadly, the CC50 is the concentration at which the toxic effect on the cells reaches its halfway point. Read a high CC50 as better tolerance by the cells.
